# From ChEMBL document CHEMBL1212827, “Unnatural amino acid side chains as S1, S1', and S2' probes yield cationic antimicrobial peptides with stability toward chymotryptic degradation” (J Med Chem, 2010)
# Non-standard residues stand in square brackets, D forms with d. Residues, ends and D or L forms follow the SMILES beside them. *: point of attachment. Phe(4-guanidino) = N=C(N)Nc1ccc(C[C@H](N)C(=O)O)cc1; Bip = N[C@@H](Cc1ccc(-c2ccccc2)cc1)C(=O)O; Dip = N[C@H](C(=O)O)C(c1ccccc1)c1ccccc1; Phe(4-NH2) = Nc1ccc(C[C@H](N)C(=O)O)cc1; hArg = N=C(N)NCCCC[C@H](N)C(=O)O; Agp = N=C(N)NC[C@H](N)C(=O)O; NHPhenethyl = c1ccc(CCN*)cc1; Orn = NCCC[C@H](N)C(=O)O; NHBn = c1ccc(CN*)cc1
# Tests used:
# Staphylococcus aureus [1] = assay: Antibacterial activity against methicillin-resistant Staphylococcus aureus ATCC 33591; format: functional
# Escherichia coli = assay: Antibacterial activity against Escherichia coli ATCC 25922; format: functional
# Staphylococcus aureus [2] = assay: Antibacterial activity against Staphylococcus aureus ATCC 25923; format: functional
# [3] = Stability of the compound in 0.1 M NH4HCO3 buffer at pH 8.2 assessed as half life in presence of chymotrypsin; format: physicochemical; details: for half-life: chymotrypsin in NH4HCO3 buffer; for t1/2: isolated protein
# Method in brief: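 Peptide 1 mg/mL stock; chymotrypsin 1 mg per 50 mL buffer; both diluted tenfold into 0.1 M NH4HCO3 pH 8.2 and incubated at 37 °C. Aliquots quenched with water/acetonitrile 60/40 containing 0.5% TFA and run on RP-HPLC. Half-life calculated from 214 nm peak areas over the first 5 h. Under 10% degradation at 24 h counted as stable. Enzyme-free samples at 0 and 24 h served as controls.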
# [4] = Toxicity in human RBC assessed as hemolysis at 1 mM after 30 mins relative to control; format: cell-based, Erythrocyte; details: red blood cells (RBC), read-out: Activity
# Method in brief: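 Fresh heparinized human erythrocytes, washed in normal saline. Peptides at 25–1000 μg/mL with 1% v/v final erythrocytes, 30 min at 37 °C with agitation. Supernatant OD read at 405 nm. Saline served as 0% and 1% Triton X as 100% hemolysis; percent lysis taken relative to their difference.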
# [5] = Binding affinity to chymotrypsin by isothermal titration […]
# Method in brief: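 Isothermal titration calorimetry at 25 °C in 0.1 M NH4HCO3 pH 8.2. Peptide (2.1 mM in syringe) injected in 20 aliquots of 5 μL into stirred (150 rpm) chymotrypsin (0.1 mM), 400 s between injections. First injection point discarded. KD fitted from heats of interaction.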
structure (smiles),measurement,setting,value
N=C(N)NCCC[C@H](NC(=O)[C@@H](N)CCCNC(=N)N)C(=O)N[C@@H](Cc1c[nH]c2ccccc12)C(=O)NCc1ccccc1 (H-Arg-Arg-Trp-NHBn),MIC,Staphylococcus aureus [1],26 µM
same,Activity,Escherichia coli,>200 µM
same,MIC,Staphylococcus aureus [2],79 µM
same,half-life,[3],7 h
N=C(N)NCCC[C@H](NC(=O)[C@H](Cc1ccccc1)NC(=O)[C@@H](N)CCCNC(=N)N)C(=O)NCc1ccccc1 (H-Arg-Phe-Arg-NHBn),MIC,Staphylococcus aureus [1],83 µM
same,Activity,Escherichia coli,>200 µM
same,MIC,Staphylococcus aureus [2],165 µM
same,half-life,[3],3 h
NC(=O)[C@H](CCCN=C(N)N)NC(=O)[C@H](Cc1c[nH]c2ccccc12)NC(=O)[C@@H](N)CCCN=C(N)N (H-Arg-Trp-Arg-NH2),MIC,Staphylococcus aureus [1],> 200 µM
same,"hemolysis at 0.5 h, 1000 µM",[4],> 134%
same,Activity,Escherichia coli,>200 µM
same,MIC,Staphylococcus aureus [2],> 200 µM
same,half-life,[3],5 h
N=C(N)NCCC[C@H](NC(=O)[C@H](Cc1c[nH]c2ccccc12)NC(=O)[C@@H](N)CCCNC(=N)N)C(=O)NCc1ccccc1 (H-Arg-Trp-Arg-NHBn),MIC,Staphylococcus aureus [1],132 µM
same,"hemolysis at 0.5 h, 1000 µM",[4],> 5%
same,Activity,Escherichia coli,>200 µM
same,MIC,Staphylococcus aureus [2],79 µM
same,half-life,[3],2 h
N=C(N)NCCC[C@H](NC(=O)[C@H](Cc1c[nH]c2ccccc12)NC(=O)[C@@H](N)CCCNC(=N)N)C(=O)NCCc1ccccc1 (H-Arg-Trp-Arg-NHPhenethyl),MIC,Staphylococcus aureus [1],26 µM
same,Activity,Escherichia coli,>200 µM
same,MIC,Staphylococcus aureus [2],52 µM
same,half-life,[3],0.5 h
N=C(N)NCCC[C@H](N)C(=O)N[C@@H](Cc1c[nH]c2ccccc12)C(=O)N[C@@H](CCCCN)C(=O)NCc1ccccc1 (H-Arg-Trp-Lys-NHBn),MIC,Staphylococcus aureus [1],54 µM
same,Activity,Escherichia coli,>200 µM
same,MIC,Staphylococcus aureus [2],163 µM
same,half-life,[3],4 h
N=C(N)NCCC[C@H](N)C(=O)N[C@@H](Cc1c[nH]c2ccccc12)C(=O)N[C@@H](CNC(=N)N)C(=O)NCc1ccccc1 (H-Arg-Trp-[Agp]-NHBn),MIC,Staphylococcus aureus [1],16 µM
same,"hemolysis at 0.5 h, 1000 µM",[4],> 2%
same,Kd,[5],61.1 µM
same,Activity,Escherichia coli,>200 µM
same,MIC,Staphylococcus aureus [2],54 µM
same,t1/2,[3],Stable
N=C(N)NCCC[C@H](N)C(=O)N[C@@H](Cc1c[nH]c2ccccc12)C(=O)N[C@@H](CCCN)C(=O)NCc1ccccc1 (H-Arg-Trp-[Orn]-NHBn),MIC,Staphylococcus aureus [1],55 µM
same,"hemolysis at 0.5 h, 1000 µM",[4],> 1%
same,Activity,Escherichia coli,>200 µM
same,MIC,Staphylococcus aureus [2],110 µM
same,half-life,[3],20 h
N=C(N)NCCC[C@H](N)C(=O)N[C@@H](Cc1c[nH]c2ccccc12)C(=O)N[C@@H](Cc1ccc(N)cc1)C(=O)NCc1ccccc1 (H-Arg-Trp-[Phe(4-NH2)]-NHBn),MIC,Staphylococcus aureus [1],79 µM
same,"hemolysis at 0.5 h, 1000 µM",[4],> 5%
same,Activity,Escherichia coli,>200 µM
same,MIC,Staphylococcus aureus [2],157 µM
same,t1/2,[3],Stable
N=C(N)NCCC[C@H](N)C(=O)N[C@@H](Cc1c[nH]c2ccccc12)C(=O)N[C@@H](Cc1ccc(NC(=N)N)cc1)C(=O)NCc1ccccc1 (H-Arg-Trp-[Phe(4-guanidino)]-NHBn),MIC,Staphylococcus aureus [1],10 µM
same,Activity,Escherichia coli,>200 µM
same,MIC,Staphylococcus aureus [2],50 µM
same,half-life,[3],4 h
N=C(N)NCCCC[C@H](NC(=O)[C@H](Cc1c[nH]c2ccccc12)NC(=O)[C@@H](N)CCCNC(=N)N)C(=O)NCc1ccccc1 (H-Arg-Trp-[hArg]-NHBn),MIC,Staphylococcus aureus [1],52 µM
same,Activity,Escherichia coli,>200 µM
same,MIC,Staphylococcus aureus [2],78 µM
same,half-life,[3],1 h
N=C(N)NCCC[C@H](NC(=O)[C@H](Cc1ccc(-c2ccccc2)cc1)NC(=O)[C@@H](N)CCCNC(=N)N)C(=O)NCc1ccccc1 (H-Arg-[Bip]-Arg-NHBn),MIC,Staphylococcus aureus [1],15 µM
same,"hemolysis at 0.5 h, 1000 µM",[4],> 5%
same,Kd,[5],18.4 µM
same,Activity,Escherichia coli,>200 µM
same,MIC,Staphylococcus aureus [2],10 µM
same,t1/2,[3],Stable
N=C(N)NCCC[C@H](NC(=O)[C@@H](NC(=O)[C@@H](N)CCCNC(=N)N)C(c1ccccc1)c1ccccc1)C(=O)NCc1ccccc1 (H-Arg-[Dip]-Arg-NHBn),MIC,Staphylococcus aureus [1],10 µM
same,"hemolysis at 0.5 h, 1000 µM",[4],> 10%
same,Activity,Escherichia coli,>200 µM
same,MIC,Staphylococcus aureus [2],25 µM
same,t1/2,[3],Stable
N=C(N)NCCC[C@H](N)C(=O)N[C@@H](Cc1ccc(N)cc1)C(=O)N[C@@H](Cc1c[nH]c2ccccc12)C(=O)NCc1ccccc1 (H-Arg-[Phe(4-NH2)]-Trp-NHBn),MIC,Staphylococcus aureus [1],79 µM
same,Activity,Escherichia coli,>200 µM
same,MIC,Staphylococcus aureus [2],157 µM
same,half-life,[3],17 h
N=C(N)NCCC[C@H](N)C(=O)N[C@@H](Cc1ccc(NC(=N)N)cc1)C(=O)N[C@@H](Cc1c[nH]c2ccccc12)C(=O)NCc1ccccc1 (H-Arg-[Phe(4-guanidino)]-Trp-NHBn),MIC,Staphylococcus aureus [1],15 µM
same,"hemolysis at 0.5 h, 1000 µM",[4],> 2%
same,Activity,Escherichia coli,>200 µM
same,MIC,Staphylococcus aureus [2],50 µM
same,t1/2,[3],Stable
